Measured values taken from ChEMBL document CHEMBL5113474, “Triazole-substituted phenylboronic acids as tunable lead inhibitors of KPC-2 antibiotic resistance” (Eur J Med Chem, 2022).
Converted amounts (≈) assume the structure as drawn.

Assays:
[1] = test system: Bacteria; test: Inhibition of bacterial beta-lactamase KPC-2 expressed in Escherichia coli BL21 (DE3) using nitrocefin as substrate at 1 uM by spectrophotometric analysis relative to control
Procedure, shortened: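 Purified recombinant KPC-2 tested against the chromogenic β-lactam nitrocefin at 1 µM inhibitor. Hydrolysis was followed as the rise in absorbance at 482 nm (ε482 = 17,400 M-1 cm-1). Activity is expressed as percent inhibition relative to an uninhibited control.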

[2] = test system: Escherichia coli; type: functional, BL21 (DE3); settings: time 16-18 hrs
[3] = Inhibition of bacterial beta-lactamase KPC-2 expressed in Escherichia coli BL21 (DE3) using nitrocefin as substrate assessed as inhibition constant by Cheng-Prusoff equation analysis; parameters: species or system Bacteria
[4] = Cytotoxicity against HEK293 cells assessed as cell viability at 5 to 50 ug/ml incubated for 24 hrs by MTT assay relative to control; settings: human, at 5 to 50 µg/mL
[5] = Cytotoxicity against HEK293 cells assessed as cell viability at 5 to 50 ug/ml incubated for 24 hrs in presence of cefotaxime by MTT assay relative to control; settings: human, at 5 to 50 µg/mL
[6] = test system: Escherichia coli; test: microbe, parasite or virus in culture; type: functional; settings: BL21 (DE3), dose 5 µg/ml, time 16-20 hrs
[7] = test system: Escherichia coli; test: microbe, parasite or virus in culture; type: functional; settings: BL21 (DE3), dose 50 µg/ml, time 16-20 hrs
[8] = test system: Escherichia coli; test: Antibacterial activity against Escherichia coli NCTC10418; type: functional
[9] = test system: Escherichia coli; test: microbe, parasite or virus in culture; type: functional; settings: BL21 (DE3), dose 50 µg/ml, time 16-20 hrs; remark: listed apart in the source
[10] = test system: Escherichia coli; test: microbe, parasite or virus in culture; type: functional; settings: BL21 (DE3), dose 5 µg/ml, time 16-20 hrs; remark: listed apart in the source
[11] = physchem; settings: 0.1 M phosphate buffer, pH 4.3

Compound: O=C(Nc1cccc(B(O)O)c1)c1cccs1
- inhibition [1]: 2%
- inhibition zone (IZ) [2]: 26 mm
- Ki [3]: 2900 nM
- viability at 24 h [4]: > 80%
- viability at 24 h [5]: > 80%

Compound: OB(O)c1ccc(Cn2cc(-c3ccccn3)nn2)cc1
- inhibition [1]: 47%
- inhibition zone (IZ) [2]: 27.4 mm
- viability at 24 h [4]: > 80%
- viability at 24 h [5]: > 80%

Compound: COc1ccc(-c2cn(-c3cccc(B(O)O)c3)nn2)cc1
- inhibition [1]: 5.9%
- inhibition zone (IZ) [2]: 30.1 mm

Compound: Nc1cc(F)c(F)c(B(O)O)c1
- inhibition zone (IZ) [2]: 25.5 mm

Compound: O=C(O)c1cn(Cc2cccc(B(O)O)c2)nn1
- MIC [6]: 2 µg/mL (≈ 8.1 µM)
- MIC [7]: 2 µg/mL (≈ 8.1 µM)
- inhibition [1]: 10%
- MIC [8]: > 64 µg/mL
- inhibition zone (IZ) [2]: 21.4 mm
- Ki [3]: 1020 nM
- viability at 24 h [4]: > 80%
- viability at 24 h [5]: > 80%
- MIC [9]: 0.12 µg/mL (≈ 0.486 µM)
- MIC [10]: 4 µg/mL (≈ 16.2 µM)

Compound: NCc1ccc(F)c(B(O)O)c1
- inhibition zone (IZ) [2]: 19.9 mm

Compound: OB(O)c1ccc(Cn2cc(-c3cccs3)nn2)cc1
- inhibition [1]: 45%
- inhibition zone (IZ) [2]: 27.5 mm
- Ki [3]: 275 nM

Compound: O=C(Nc1cccc(B(O)O)c1)c1cc2ccccc2s1
- inhibition [1]: 8.6%
- inhibition zone (IZ) [2]: 28.4 mm
- viability at 24 h [4]: > 80%
- viability at 24 h [5]: > 80%

Compound: CCC(=O)Nc1cccc(B(O)O)c1
- inhibition [1]: 16%
- inhibition zone (IZ) [2]: 25.2 mm
- viability at 24 h [4]: > 80%
- viability at 24 h [5]: > 80%

Compound: OB(O)c1cccc(-c2ccccc2)c1
- inhibition zone (IZ) [2]: 29.7 mm

Compound: CC(C)(C)c1cn(-c2cccc(B(O)O)c2)nn1
- inhibition [1]: 14%
- inhibition zone (IZ) [2]: 32.7 mm
- Ki [3]: 660 nM

Compound: [N-]=[N+]=Nc1ccc(F)c(B(O)O)c1
- MIC [6]: 1 µg/mL (≈ 5.53 µM)
- MIC [7]: 0.5 µg/mL (≈ 2.76 µM)
- inhibition [1]: 37%
- MIC [8]: > 64 µg/mL
- inhibition zone (IZ) [2]: 25.3 mm
- pKa at 100 µM [11]: 6.87
- Ki [3]: 570 nM
- MIC [9]: 0.25 µg/mL (≈ 1.38 µM)
- MIC [10]: 1 µg/mL (≈ 5.53 µM)

Compound: COc1ccc(-c2cn(Cc3ccc(B(O)O)cc3)nn2)cc1
- inhibition [1]: 59%
- inhibition zone (IZ) [2]: 22.6 mm
- Ki [3]: 227 nM

Compound: [N-]=[N+]=NCc1cccc(B(O)O)c1
- MIC [6]: ≤ 0.06 µg/mL
- inhibition [1]: 30%
- MIC [8]: > 64 µg/mL
- inhibition zone (IZ) [2]: 30 mm
- Ki [3]: 830 nM
- viability at 24 h [4]: > 80%
- viability at 24 h [5]: > 80%
- MIC [10]: 0.12 µg/mL (≈ 0.678 µM)

Compound: OB(O)c1ccc(-c2ccccc2)cc1 [BIPHENYLBORONIC ACID]
- inhibition zone (IZ) [2]: 32.2 mm

Compound: OB(O)c1cccc(Cn2cc(Cc3ccccc3)nn2)c1
- inhibition [1]: 48%
- inhibition zone (IZ) [2]: 23.6 mm

Compound: COc1ccc(B(O)O)c(-n2cccn2)c1
- inhibition zone (IZ) [2]: 21.7 mm

Compound: OB(O)c1cccc(Cn2cc(-c3ccccn3)nn2)c1
- inhibition [1]: 61%
- inhibition zone (IZ) [2]: 25.9 mm

Compound: OB(O)c1cccc(Cn2cc(-c3ccsc3)nn2)c1
- MIC [6]: ≤ 0.06 µg/mL
- MIC [7]: ≤ 0.06 µg/mL
- inhibition [1]: 92%
- MIC [8]: > 64 µg/mL
- inhibition zone (IZ) [2]: 32 mm
- Ki [3]: 32 nM
- MIC [10]: ≤ 0.06 µg/mL

Compound: O=[N+]([O-])c1cc(B(O)O)c(F)cc1F
- inhibition zone (IZ) [2]: 29.3 mm
- pKa at 100 µM [11]: 5.98

Compound: OB(O)c1ccc(Cn2cc(-c3cccnc3)nn2)cc1
- inhibition [1]: 59%
- inhibition zone (IZ) [2]: 23.7 mm

Compound: CC(C)(C)c1cn(Cc2cccc(B(O)O)c2)nn1
- MIC [7]: 0.5 µg/mL (≈ 1.93 µM)
- inhibition [1]: 50%
- MIC [8]: > 64 µg/mL
- inhibition zone (IZ) [2]: 33.5 mm
- Ki [3]: 280 nM
- MIC [9]: 0.12 µg/mL (≈ 0.463 µM)

Compound: OB(O)c1ccc(Cn2cc(-c3ccccc3)nn2)cc1
- inhibition [1]: 55%
- inhibition zone (IZ) [2]: 25.5 mm
- Ki [3]: 323 nM
- viability at 24 h [4]: > 80%
- viability at 24 h [5]: > 80%

Compound: O=C(O)c1cn(-c2cccc(B(O)O)c2)nn1
- inhibition [1]: 0.3%
- inhibition zone (IZ) [2]: 32.9 mm
- viability at 24 h [4]: > 80%
- viability at 24 h [5]: > 80%

Compound: OB(O)c1cccc(-n2cc(-c3cccs3)nn2)c1
- inhibition [1]: 20%
- inhibition zone (IZ) [2]: 31.8 mm
- Ki [3]: 710 nM
- viability at 24 h [4]: > 80%
- viability at 24 h [5]: > 80%

Compound: OB(O)c1cccc(Cn2cc(-c3cccs3)nn2)c1
- MIC [6]: ≤ 0.06 µg/mL
- MIC [7]: ≤ 0.06 µg/mL
- inhibition [1]: 85%
- MIC [8]: > 64 µg/mL
- inhibition zone (IZ) [2]: 33.7 mm
- Ki [3]: 67 nM
- viability at 24 h [4]: > 80%
- viability at 24 h [5]: > 80%
- MIC [10]: ≤ 0.06 µg/mL

Compound: Cc1ccc(F)c(B(O)O)c1
- inhibition zone (IZ) [2]: 29.6 mm

Compound: COc1ccc(-c2cn(Cc3cccc(B(O)O)c3)nn2)cc1
- inhibition [1]: 7%
- inhibition zone (IZ) [2]: 25.6 mm
- Ki [3]: 860 nM
- viability at 24 h [4]: > 80%
- viability at 24 h [5]: > 80%

Compound: [N-]=[N+]=NCc1ccc(B(O)O)cc1
- Ki [3]: 493 nM
- viability at 24 h [4]: > 80%
- viability at 24 h [5]: > 80%

Compound: O=C(Nc1cccc(B(O)O)c1)c1ccc2sccc2c1
- inhibition [1]: 10.2%
- inhibition zone (IZ) [2]: 26.1 mm

Compound: O=C(Nc1cccc(B(O)O)c1)c1ccccc1
- inhibition [1]: 40%
- inhibition zone (IZ) [2]: 25.2 mm
- viability at 24 h [4]: > 80%
- viability at 24 h [5]: > 80%

Compound: CCOC(=O)c1cn(Cc2cccc(B(O)O)c2)nn1
- inhibition [1]: 7%
- inhibition zone (IZ) [2]: 31.8 mm
- Ki [3]: 900 nM

Compound: O=C(Nc1cccc(B(O)O)c1)c1ccsc1
- MIC [6]: 0.12 µg/mL (≈ 0.486 µM)
- MIC [7]: 2 µg/mL (≈ 8.09 µM)
- inhibition [1]: 28%
- MIC [8]: > 64 µg/mL
- inhibition zone (IZ) [2]: 29 mm
- Ki [3]: 870 nM
- viability at 24 h [4]: > 80%
- viability at 24 h [5]: > 80%
- MIC [9]: 0.12 µg/mL (≈ 0.486 µM)
- MIC [10]: 4 µg/mL (≈ 16.2 µM)

Compound: Nc1cc(B(O)O)cc([N+](=O)[O-])c1
- inhibition zone (IZ) [2]: 26.9 mm

Compound: OB(O)c1cccc(Cn2cc(-c3cccnc3)nn2)c1
- inhibition [1]: 54%
- inhibition zone (IZ) [2]: 25.9 mm
- Ki [3]: 480 nM
- viability at 24 h [4]: > 80%
- viability at 24 h [5]: > 80%

Compound: CCOC(=O)c1cn(-c2cccc(B(O)O)c2)nn1
- MIC [7]: 2 µg/mL (≈ 7.66 µM)
- inhibition [1]: 25%
- MIC [8]: > 64 µg/mL
- inhibition zone (IZ) [2]: 30 mm
- viability at 24 h [4]: > 80%
- viability at 24 h [5]: > 80%
- MIC [9]: 1 µg/mL (≈ 3.83 µM)

Compound: OB(O)c1cccc(Cn2cc(-c3ccccc3)nn2)c1
- inhibition [1]: 69%
- inhibition zone (IZ) [2]: 29.6 mm
- Ki [3]: 166 nM
- viability at 24 h [4]: > 80%
- viability at 24 h [5]: > 80%

Compound: CCC1CC(=O)CCN1c1ccccc1B(O)O (stereo not given)
- inhibition zone (IZ) [2]: 18.7 mm

Compound: OB(O)c1ccc(Cn2cc(-c3ccsc3)nn2)cc1
- inhibition [1]: 53%
- inhibition zone (IZ) [2]: 27.6 mm
- Ki [3]: 219 nM
- viability at 24 h [4]: > 80%
- viability at 24 h [5]: > 80%

Compound: OB(O)c1cccc(Cn2cc(C3CC3)nn2)c1
- inhibition [1]: 30%
- inhibition zone (IZ) [2]: 30.9 mm
- Ki [3]: 515 nM

Compound: OB(O)c1cccc(-n2cc(C3CC3)nn2)c1
- inhibition [1]: 47%
- inhibition zone (IZ) [2]: 31.5 mm
- Ki [3]: 440 nM
- viability at 24 h [4]: > 80%
- viability at 24 h [5]: > 80%

Compound: [N-]=[N+]=Nc1cc(F)c(F)c(B(O)O)c1
- inhibition zone (IZ) [2]: 16.8 mm
- pKa at 100 µM [11]: 6.04
- Ki [3]: 27200 nM

Compound: OB(O)c1cccc(-n2cc(-c3ccccc3)nn2)c1
- inhibition [1]: 18%
- inhibition zone (IZ) [2]: 26.2 mm

Compound: O=[N+]([O-])c1cc(NCc2ccccc2)cc(B(O)O)c1
- inhibition zone (IZ) [2]: 20.9 mm
